In brackets after ≈: the same amount, converted by molar mass. Activity calls are given as the source filed them. The rule behind the calls is not given here.
Assays:
[1] = Intrinsic clearance in human liver microsomes at 1 uM in presence of NADPH by LC-MS/MS analysis; type: ADME, microsome
How it was run: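 Pooled mixed-gender human liver microsomes (0.5 mg/mL) in 100 mM potassium phosphate pH 7.4 with NADPH-regenerating mix plus UDP-GA, test compound 1 µM, 15 min at 37 °C. Acetonitrile stop, LC-MS/MS. k from the remaining fraction. CLint,u is scaled with 48.8 mg protein/g liver and 25.7 g liver/kg, and corrected by fu from equilibrium dialysis (1 µM, 0.5 mg/mL, 6 h, 37 °C).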

[2] = Intrinsic clearance in Sprague-Dawley rat liver microsomes at 0.5 uM in presence of NADPH by LC-MS/MS analysis; type: ADME, microsome
How it was run: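 Pooled male Sprague-Dawley rat liver microsomes (0.5 mg/mL final) in 100 mM Tris-HCl pH 7.4 with NADPH-regenerating mix plus UDP-GA, test compound 0.5 µM, 20 min at 37 °C. Acetonitrile stop, LC-MS/MS. CLint,u is scaled with 44.8 mg protein/g liver and 40.0 g liver/kg, and corrected by fu from ultracentrifugation (160,000g, 16 h, 37 °C).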

[3] = molecular target: T1, Alpha-1A adrenergic receptor (Homo sapiens, UniProt P35348); assay: Intrinsic activity at recombinant human alpha1A adrenergic receptor expressed in HEK293 cells assessed as intercellular Ca mobilization by Fura-2AM dye-based fluorescence assay relative to norepinephrine; type: cell-based; details: read-out: Intrinsic activity
T1 sequence (P35348 whole entry): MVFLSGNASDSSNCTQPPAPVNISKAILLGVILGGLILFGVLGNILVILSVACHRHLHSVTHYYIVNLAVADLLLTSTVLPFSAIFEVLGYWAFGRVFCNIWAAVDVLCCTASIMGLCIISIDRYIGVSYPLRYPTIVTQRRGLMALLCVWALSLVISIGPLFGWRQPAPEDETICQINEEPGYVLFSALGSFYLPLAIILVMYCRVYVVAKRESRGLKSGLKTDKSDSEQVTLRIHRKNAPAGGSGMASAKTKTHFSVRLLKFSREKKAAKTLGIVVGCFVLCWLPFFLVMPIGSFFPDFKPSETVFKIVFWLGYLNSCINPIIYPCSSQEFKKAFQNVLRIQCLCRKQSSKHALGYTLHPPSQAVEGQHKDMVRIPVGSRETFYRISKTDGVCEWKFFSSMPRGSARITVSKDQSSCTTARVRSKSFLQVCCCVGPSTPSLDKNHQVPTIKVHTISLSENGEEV

Homo sapiens = organism: Homo sapiens; assay: Selectivity ratio of EC50 for recombinant human alpha1A adrenergic receptor to EC50 for recombinant human beta3 adrenergic receptor
[4] = Solubility of the compound at pH 1.2 buffer solution after 18 hrs by HPLC analysis; type: physicochemical
[5] = AUC in Sprague-Dawley rat at 5 mg/kg, po by LC-MS/MS analysis; type: ADME, organism-based; details: in vivo
How it was run: (§1)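 Male Sprague-Dawley rats (n = 2 or 3) dosed orally at 5 mg/kg in saline or water (5 mL/kg). Blood taken from the subclavian vein at 0.5, 1, 2, 4, 6 and 8 h; plasma separated by centrifugation, stored at -20 °C, and drug levels measured by LC-MS/MS. Values are mean ± SD (n = 3) or the average of two experiments.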

[6] = Membrane permeability in MDCK cells at 50 uM after 60 mins by LC-MS/MS analysis; type: ADME, cell-based, Canis lupus familiaris; details: dog, read-out: permeability
[7] = Cmax in Sprague-Dawley rat at 5 mg/kg, po by LC-MS/MS analysis; type: ADME, organism-based; parameters: dose 5 mg/kg, route oral; details: in vivo; how it was run: as §1
[8] = Solubility of the compound at pH 6.8 buffer solution after 18 hrs by HPLC analysis; type: physicochemical
[9] = molecular target: T2, Beta-1 adrenergic receptor (Homo sapiens, UniProt P08588); assay: Intrinsic activity at recombinant human beta1 adrenergic receptor assessed as accumulation of cyclic AMP after 30 mins relative to isoproterenol; details: 0.5 h
T2 sequence (P08588 whole entry): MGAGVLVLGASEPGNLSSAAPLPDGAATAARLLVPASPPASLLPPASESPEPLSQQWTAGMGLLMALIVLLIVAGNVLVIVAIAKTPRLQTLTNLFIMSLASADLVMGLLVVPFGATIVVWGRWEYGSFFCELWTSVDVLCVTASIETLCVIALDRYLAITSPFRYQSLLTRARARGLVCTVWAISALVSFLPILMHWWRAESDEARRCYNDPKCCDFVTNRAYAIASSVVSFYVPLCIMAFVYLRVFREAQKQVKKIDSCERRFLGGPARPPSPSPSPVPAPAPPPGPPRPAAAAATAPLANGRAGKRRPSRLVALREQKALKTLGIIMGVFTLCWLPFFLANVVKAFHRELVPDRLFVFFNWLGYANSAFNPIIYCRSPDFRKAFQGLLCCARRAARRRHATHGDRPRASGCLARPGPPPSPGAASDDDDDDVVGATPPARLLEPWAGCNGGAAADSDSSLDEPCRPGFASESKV

[10] = Half life in Sprague-Dawley rat at 5 mg/kg, po by LC-MS/MS analysis; type: ADME, organism-based; details: in vivo; how it was run: as §1
[11] = molecular target: T3, Beta-2 adrenergic receptor (Homo sapiens, UniProt P07550); assay: Intrinsic activity at recombinant human beta2 adrenergic receptor assessed as accumulation of cyclic AMP after 30 mins relative to isoproterenol
T3 sequence (P07550 whole entry): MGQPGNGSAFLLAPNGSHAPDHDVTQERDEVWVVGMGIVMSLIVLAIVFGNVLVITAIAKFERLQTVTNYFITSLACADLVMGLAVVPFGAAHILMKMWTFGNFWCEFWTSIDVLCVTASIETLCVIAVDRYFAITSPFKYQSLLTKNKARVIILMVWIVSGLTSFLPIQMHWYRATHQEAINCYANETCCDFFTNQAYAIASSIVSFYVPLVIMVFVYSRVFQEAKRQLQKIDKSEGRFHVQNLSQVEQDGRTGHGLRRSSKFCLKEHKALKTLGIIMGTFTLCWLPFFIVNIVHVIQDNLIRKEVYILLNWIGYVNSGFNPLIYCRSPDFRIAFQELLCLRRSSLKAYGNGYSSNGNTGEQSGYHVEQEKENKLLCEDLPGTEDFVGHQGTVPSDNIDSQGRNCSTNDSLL

[12] = molecular target: T1, Alpha-1A adrenergic receptor; assay: Agonist activity at recombinant human alpha1A adrenergic receptor expressed in HEK293 cells assessed as intercellular Ca mobilization by Fura-2AM dye-based fluorescence assay; type: cell-based
[13] = molecular target: T4, Beta-3 adrenergic receptor (Homo sapiens, UniProt P13945); assay: Intrinsic activity at recombinant human beta3 adrenergic receptor expressed in CHO cells assessed as accumulation of cyclic AMP after 30 mins relative to isoproterenol; type: cell-based
Target sequence in this assay (P13945 whole entry, looked up): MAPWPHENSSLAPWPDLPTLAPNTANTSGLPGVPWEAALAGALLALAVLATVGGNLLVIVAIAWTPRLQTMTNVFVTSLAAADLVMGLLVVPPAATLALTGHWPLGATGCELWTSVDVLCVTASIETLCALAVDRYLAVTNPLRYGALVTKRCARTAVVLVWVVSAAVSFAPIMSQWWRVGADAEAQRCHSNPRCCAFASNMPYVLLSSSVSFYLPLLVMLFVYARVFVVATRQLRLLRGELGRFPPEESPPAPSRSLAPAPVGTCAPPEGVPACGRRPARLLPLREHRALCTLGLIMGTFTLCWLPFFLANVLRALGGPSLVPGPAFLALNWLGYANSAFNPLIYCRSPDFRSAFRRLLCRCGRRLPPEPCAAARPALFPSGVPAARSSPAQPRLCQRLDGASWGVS

[14] = molecular target: T4, Beta-3 adrenergic receptor; assay: Agonist activity at recombinant human beta3 adrenergic receptor expressed in CHO cells assessed as accumulation of cyclic AMP after 30 mins; type: cell-based
Target sequence in this assay (P13945 whole entry): as the sequence (P13945 whole entry, looked up) above

[15] = molecular target: Adrenoceptor beta 3 (Callithrix jacchus) (UniProt F6XZF4); assay: Agonist activity at beta3 adrenergic receptor in marmoset urinary bladder smooth muscle strips assessed as induction of KCl-precontracted muscle relaxation treated every 20 mins
Adrenoceptor beta 3 (Callithrix jacchus), sequence (F6XZF4 as listed by the source): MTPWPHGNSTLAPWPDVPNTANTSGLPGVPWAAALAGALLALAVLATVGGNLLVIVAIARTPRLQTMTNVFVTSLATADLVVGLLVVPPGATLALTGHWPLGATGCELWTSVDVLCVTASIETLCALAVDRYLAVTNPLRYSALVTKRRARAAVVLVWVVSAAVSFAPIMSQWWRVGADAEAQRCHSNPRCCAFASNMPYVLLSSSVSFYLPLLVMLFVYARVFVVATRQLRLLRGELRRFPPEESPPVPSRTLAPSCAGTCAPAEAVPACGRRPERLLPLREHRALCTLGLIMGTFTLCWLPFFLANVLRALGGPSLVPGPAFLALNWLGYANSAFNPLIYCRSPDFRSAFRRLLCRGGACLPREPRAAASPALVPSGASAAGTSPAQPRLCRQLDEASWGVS

[16] = molecular target: T2, Beta-1 adrenergic receptor; assay: Agonist activity at recombinant human beta1 adrenergic receptor expressed in CHO cells assessed as accumulation of cyclic AMP after 30 mins; type: cell-based
[17] = molecular target: T3, Beta-2 adrenergic receptor; assay: Agonist activity at recombinant human beta2 adrenergic receptor expressed in CHO cells assessed as accumulation of cyclic AMP after 30 mins; type: cell-based
Rattus norvegicus [18] = assay: Cardiotoxicity in Sprague-Dawley rat assessed as increase in heart beat rate at 3 mg/kg, iv after 30 mins (reference value: 1.8 +/- 0.9%); type: toxicity, organism-based; details: in vivo, 0.5 h
Rattus norvegicus [19] = assay: Cardiotoxicity in Sprague-Dawley rat assessed as increase in mean blood pressure at 3 mg/kg, iv after 30 mins (reference value: 1 +/- 0.5%); type: toxicity, organism-based; details: in vivo, 0.5 h
CYP2D6 = CYP2D6 (Homo sapiens, UniProt P10635); assay: Inhibition of CYP2D6 (unknown origin) at 10 uM relative to control; type: ADME
CYP2D6, sequence (P10635 whole entry): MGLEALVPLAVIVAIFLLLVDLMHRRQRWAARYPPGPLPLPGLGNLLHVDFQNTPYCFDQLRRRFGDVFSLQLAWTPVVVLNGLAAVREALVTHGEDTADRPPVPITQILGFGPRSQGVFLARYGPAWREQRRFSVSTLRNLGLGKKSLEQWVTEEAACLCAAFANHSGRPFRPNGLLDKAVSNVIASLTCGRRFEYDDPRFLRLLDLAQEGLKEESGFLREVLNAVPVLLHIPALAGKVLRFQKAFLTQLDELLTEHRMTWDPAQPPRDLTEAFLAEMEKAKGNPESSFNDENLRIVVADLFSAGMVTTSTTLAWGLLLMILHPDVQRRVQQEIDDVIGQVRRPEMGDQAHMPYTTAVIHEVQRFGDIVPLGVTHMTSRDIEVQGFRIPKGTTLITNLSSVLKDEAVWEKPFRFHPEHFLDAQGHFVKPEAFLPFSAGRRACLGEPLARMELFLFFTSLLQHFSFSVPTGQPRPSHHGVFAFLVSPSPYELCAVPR

Rattus norvegicus [20] = assay: Cardiotoxicity in Sprague-Dawley rat assessed as decrease in mean blood pressure at 3 mg/kg, iv after 30 mins (reference value: 5.4 +/- 1.9%); type: toxicity, organism-based; parameters: scale not given: the % may be the effect or the level left; details: in vivo, 0.5 h

Row | CLint scaled at 1 µM [1] [L/h/kg] | CLint scaled at 0.5 µM [2] [L/h/kg] | Emax [3] [%] | Ratio EC50 (Homo sapiens) | EC50 [12] [µM] | Intrinsic activity [13] [%] | EC50 [14] [µM] | SMILES | also measured
1 | < 0.6 | 6.18 | 71 | 10 |  |  |  | Cc1n[nH]c2cc(OCCNC[C@H](O)c3cccc(NS(C)(=O)=O)c3)ccc12 | solubility at 18 h [4]: 285 µM (≈ 115 µg/mL); AUC [5]: 0.542 µg·h/mL; Papp at 1 h, 50 µM [6]: 24 nm/s; Cmax [7]: 0.107 µg/mL; solubility at 18 h [8]: 273 µM (≈ 110 µg/mL)
2 |  |  | 26 | 29 | 1.25 | 72 | 0.043 | Cc1n[nH]c2cc(OCCNC[C@H](O)c3cccc(NS(=O)(=O)C4CC4)c3)ccc12 | 
3 |  |  | 27 | 25 | 1.76 | 90 | 0.07 | Cc1n[nH]c2cc(OCCNC[C@H](O)c3cccc(NS(=O)(=O)C(C)C)c3)ccc12 | 
4 |  |  | 0 | > 32 | > 10 | 58 | 0.309 | Cc1n[nH]c2cc(OCCNC[C@H](O)c3cccc(NS(=O)(=O)C4CCCC4)c3)ccc12 | 

More lines, now with the values behind:

Row | SMILES | CLint scaled at 1 µM [1] [L/h/kg] | CLint scaled at 0.5 µM [2] [L/h/kg] | Emax [3] [%] | Ratio EC50 (Homo sapiens) | EC50 [12] [µM] | Intrinsic activity [13] [%] | EC50 [14] [µM] | also measured
5 | CS(=O)(=O)Nc1cccc([C@@H](O)CNCCOc2ccc3c(C4CCC4)n[nH]c3c2)c1 | 27.8 | 38.5 | 4 | > 151 |  |  |  | 
6 | CC(C)c1n[nH]c2cc(OCCNC[C@H](O)c3cccc(NS(C)(=O)=O)c3)ccc12 | 11.6 | 12.7 | 9.1 | > 769 |  |  |  | Intrinsic activity [9]: 11.9%; solubility at 18 h [4]: 295 µM (≈ 128 µg/mL); AUC [5]: 0.2 µg·h/mL; Papp at 1 h, 50 µM [6]: 41 nm/s; half-life [10]: 1.62 h; Cmax [7]: 0.0452 µg/mL; solubility at 18 h [8]: 267 µM (≈ 115 µg/mL); Emax at 0.5 h [11]: 5.6%
7 | CCc1n[nH]c2cc(OCCNC[C@H](O)c3cccc(NS(C)(=O)=O)c3)ccc12 | 2.52 | 6.78 | 31 | 61 |  |  |  | 
8 | CCCS(=O)(=O)Nc1cccc([C@@H](O)CNCCOc2ccc3c(C)n[nH]c3c2)c1 |  |  | 84 | 25 | 0.163 | 79 | 0.0065 | 
9 | CC(C)NCC(O)c1ccc(O)c(O)c1 (configuration not stated) |  |  |  |  |  |  |  | Activity [15]: Active
10 | Cc1n[nH]c2cc(OCCNC[C@H](O)c3cccc(NS(=O)(=O)c4ccccc4)c3)ccc12 | 27.8 |  | 0 | > 2560 | > 10 | 85 | 0.0039 | EC50 [16]: > 10 µM; EC50 [17]: > 10 µM; Intrinsic activity [9]: 10%; solubility at 18 h [4]: 300 µM (≈ 140 µg/mL); Papp at 1 h, 50 µM [6]: 51 nm/s; solubility at 18 h [8]: 229 µM (≈ 107 µg/mL); Emax at 0.5 h [11]: 0%
11 | Nc1nc(CC(=O)Nc2ccc(CCNC[C@H](O)c3ccccc3)cc2)cs1 [MIRABEGRON] |  |  |  |  |  |  |  | Activity (Rattus norvegicus [18]): 10%; Activity (Rattus norvegicus [19]): 3.5%; inhibition at 10 µM (CYP2D6): 87%; Activity (Rattus norvegicus [20]): 38.3%

Reference: ChEMBL document CHEMBL4049422, “Discovery of Novel Indazole Derivatives as Orally Available β3-Adrenergic Receptor Agonists Lacking Off-Target-Based Cardiovascular Side Effects” (J Med Chem, 2017)
